Test results: ChEMBL document CHEMBL2311431, “Synthesis and biological evaluation of some 5-arylidene-2-(1,3-thiazol-2-ylimino)-1,3-thiazolidin-4-ones as dual anti-inflammatory/antimicrobial agents” (Bioorg Med Chem, 2013)
Converted amounts (≈) assume the structure as drawn. The source made the active and inactive calls. No cut-off for these calls is given here.

Tests used:
[1] = tested on: Mus musculus; assay: Acute toxicity in AKR mouse up to 0.5 mmol/kg, ip; assay type: organism-based; details: in vivo
[2] = tested on: Mus musculus; assay: Antiinflammatory activity in AKR mouse assessed as inhibition of carrageenan-induced paw edema at 0.01 mmol/kg, ip measured after 3.5 hrs of carrageenan-challenge; assay type: functional
Summary of the method: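 AKR mice of both sexes (pregnant females excluded), 6-10 per group, fasted during the experiment. Edema induced by intradermal 0.05 mL of 2% carrageenin into the right hind paw. Compound given at 0.01 mmol/kg ip, suspended in water with Tween-80, at the same time as carrageenin.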

[3] = target: T1, Prostaglandin G/H synthase 1 (Ovis aries) (UniProt P05979); assay: Inhibition of ovine COX1 assessed as inhibition of PGF2a production by enzyme immunoassay; set-up: concentration or dose not given beside the values
T1 sequence (whole entry): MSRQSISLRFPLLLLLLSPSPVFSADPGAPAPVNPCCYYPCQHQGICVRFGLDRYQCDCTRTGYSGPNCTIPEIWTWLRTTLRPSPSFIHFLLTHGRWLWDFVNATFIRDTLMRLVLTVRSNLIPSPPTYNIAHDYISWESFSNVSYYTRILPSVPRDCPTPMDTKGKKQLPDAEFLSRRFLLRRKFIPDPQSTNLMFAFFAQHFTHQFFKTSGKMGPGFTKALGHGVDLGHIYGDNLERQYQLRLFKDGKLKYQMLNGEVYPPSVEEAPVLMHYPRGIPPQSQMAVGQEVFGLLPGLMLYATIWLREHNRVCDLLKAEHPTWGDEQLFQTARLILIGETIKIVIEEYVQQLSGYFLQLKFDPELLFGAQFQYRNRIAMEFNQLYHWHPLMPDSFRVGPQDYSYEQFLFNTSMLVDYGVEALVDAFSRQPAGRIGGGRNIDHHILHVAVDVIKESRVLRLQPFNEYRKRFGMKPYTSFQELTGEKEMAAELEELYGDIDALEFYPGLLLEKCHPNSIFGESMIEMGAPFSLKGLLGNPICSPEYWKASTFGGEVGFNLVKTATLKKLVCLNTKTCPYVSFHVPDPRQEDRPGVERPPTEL
Summary of the method: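 Ovine COX-1 from a commercial screening kit, tested with 0.1 µM arachidonic acid, which is below the saturating level. COX-derived PGH2 is reduced by SnCl2 to PGF2a, quantified by enzyme immunoassay with a broad prostaglandin antibody. At least triplicate.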

[4] = Inhibition of soybean lipoxygenase assessed as inhibition of sodium linolate conversion to 13-hydroperoxylinoleic acid after 4 mins by spectrophotometry; set-up: species or system Glycine max
[5] = tested on: Aspergillus niger; assay: Fungicidal activity against Aspergillus niger ATCC 6275 after 72 hrs by serial subcultivation method; assay type: functional; details: ATCC 6275, 72 h
[6] = tested on: Aspergillus niger; assay: Antifungal activity against Aspergillus niger ATCC 6275 after 72 hrs by serial dilution technique; assay type: functional; details: ATCC 6275, 72 h
Summary of the method: (§1)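 Serial dilution in malt broth; compounds from 1 mg/ml stocks in 5% DMSO; 72 h at 28 °C. MIC is the lowest concentration with no visible growth under a binocular microscope. Run in duplicate, repeated three times.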

[7] = tested on: Aspergillus fumigatus; assay: Fungicidal activity against Aspergillus fumigatus after 72 hrs by serial subcultivation method; assay type: functional
[8] = tested on: Aspergillus flavus; assay: Fungicidal activity against Aspergillus flavus ATCC 9643 after 72 hrs by serial subcultivation method; assay type: functional; details: ATCC 9643, 72 h
[9] = tested on: Trichoderma viride; assay: Fungicidal activity against Trichoderma viride IAM 5061 after 72 hrs by serial subcultivation method; assay type: functional; details: IAM 5061, 72 h
[10] = tested on: Penicillium ochrochloron; assay: Fungicidal activity against Penicillium ochrochloron ATCC 9112 after 72 hrs by serial subcultivation method; assay type: functional; details: ATCC 9112, 72 h
[11] = tested on: Aspergillus flavus; assay: Antifungal activity against Aspergillus flavus ATCC 9643 after 72 hrs by serial dilution technique; assay type: functional; details: ATCC 9643, 72 h; summary of the method: as §1
[12] = tested on: Talaromyces funiculosus; assay: Fungicidal activity against Penicillium funiculosum ATCC 36839 after 72 hrs by serial subcultivation method; assay type: functional; details: ATCC 36839, 72 h
[13] = tested on: Aspergillus fumigatus; assay: Antifungal activity against Aspergillus fumigatus after 72 hrs by serial dilution technique; assay type: functional; summary of the method: as §1
[14] = tested on: Trichoderma viride; assay: Antifungal activity against Trichoderma viride IAM 5061 after 72 hrs by serial dilution technique; assay type: functional; details: IAM 5061, 72 h; summary of the method: as §1
[15] = tested on: Penicillium ochrochloron; assay: Antifungal activity against Penicillium ochrochloron ATCC 9112 after 72 hrs by serial dilution technique; assay type: functional; details: ATCC 9112, 72 h; summary of the method: as §1
[16] = tested on: Talaromyces funiculosus; assay: Antifungal activity against Penicillium funiculosum ATCC 36839 after 72 hrs by serial dilution technique; assay type: functional; details: ATCC 36839, 72 h; summary of the method: as §1
[17] = tested on: Escherichia coli; assay: Bactericidal activity against Escherichia coli ATCC 35210 after 72 hrs by serial subcultivation method; assay type: functional; details: ATCC 35210, 72 h
[18] = tested on: Pseudomonas aeruginosa; assay: Bactericidal activity against Pseudomonas aeruginosa ATCC 27853 after 72 hrs by serial subcultivation method; assay type: functional; details: ATCC 27853, 72 h
[19] = tested on: Listeria monocytogenes; assay: Bactericidal activity against Listeria monocytogenes NCTC 7973 after 72 hrs by serial subcultivation method; assay type: functional; details: NCTC 7973, 72 h
[20] = tested on: Bacillus cereus; assay: Bactericidal activity against Bacillus cereus clinical isolate after 72 hrs by serial subcultivation method; assay type: functional
[21] = tested on: Micrococcus flavus; assay: Bactericidal activity against Micrococcus flavus ATCC 10240 after 72 hrs by serial subcultivation method; assay type: functional; details: ATCC 10240, 72 h
[22] = tested on: Staphylococcus aureus; assay: Bactericidal activity against Staphylococcus aureus ATCC 6538 after 72 hrs by serial subcultivation method; assay type: functional; details: ATCC 6538, 72 h
[23] = tested on: Escherichia coli; assay: Antibacterial activity against Escherichia coli ATCC 35210 after 24 hr by microdilution test; assay type: functional; details: ATCC 35210, 24 h
Summary of the method: (§2)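 Broth microdilution in LB medium, about 1.0×10^4 cfu per well; compounds from 1 mg/ml stocks in 5% DMSO. Incubated 24 h. MIC is the lowest concentration with no visible growth under a binocular microscope. Run in duplicate, repeated three times.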

[24] = tested on: Listeria monocytogenes; assay: Antibacterial activity against Listeria monocytogenes NCTC 7973 after 24 hr by microdilution test; assay type: functional; details: NCTC 7973, 24 h; summary of the method: as §2
[25] = tested on: Pseudomonas aeruginosa; assay: Antibacterial activity against Pseudomonas aeruginosa ATCC 27853 after 24 hr by microdilution test; assay type: functional; details: ATCC 27853, 24 h; summary of the method: as §2
[26] = tested on: Micrococcus flavus; assay: Antibacterial activity against Micrococcus flavus ATCC 10240 after 24 hr by microdilution test; assay type: functional; details: ATCC 10240, 24 h; summary of the method: as §2
[27] = tested on: Bacillus cereus; assay: Antibacterial activity against Bacillus cereus clinical isolate after 24 hr by microdilution test; assay type: functional; summary of the method: as §2
[28] = tested on: Staphylococcus aureus; assay: Antibacterial activity against Staphylococcus aureus ATCC 6538 after 24 hr by microdilution test; assay type: functional; details: ATCC 6538, 24 h; summary of the method: as §2

SMILES | Activity [1] | inhibition in vivo at 10 µmol/kg [2] | inhibition ([3]; concentration not given here) | IC50 ([4]; read-out: IC50) | MFC [5] | MIC [6] | MFC [7] | MFC [8] | MFC [9] | MFC [10] | MIC [11] | MFC [12] | MIC [13] | MIC [14] | MIC [15] | MIC [16] | MBC [17] | MBC [18] | MBC [19] | MBC [20] | also measured
O=C1N/C(=N\c2nc(-c3ccccc3)cs2)S/C1=C\c1cccc(Cl)c1 | Non-toxic | 51% | 65% | 88 µM | 25.2 µM (≈ 10 µg/mL) | 19 µM (≈ 7.56 µg/mL) | 25.2 µM (≈ 10 µg/mL) | 25.2 µM (≈ 10 µg/mL) | 25.2 µM (≈ 10 µg/mL) | 25.2 µM (≈ 10 µg/mL) | 19 µM (≈ 7.56 µg/mL) | 25.2 µM (≈ 10 µg/mL) | 19 µM (≈ 7.56 µg/mL) | 12.6 µM (≈ 5.01 µg/mL) | 19 µM (≈ 7.56 µg/mL) | 19 µM (≈ 7.56 µg/mL) | 50.4 µM (≈ 20.1 µg/mL) | 50.4 µM (≈ 20.1 µg/mL) | 50.4 µM (≈ 20.1 µg/mL) | 25.2 µM (≈ 10 µg/mL) | MBC [21]: 50.4 µM (≈ 20.1 µg/mL); MBC [22]: 50.4 µM (≈ 20.1 µg/mL); MIC [23]: 25.2 µM (≈ 10 µg/mL); MIC [24]: 25.2 µM (≈ 10 µg/mL); MIC [25]: 25.2 µM (≈ 10 µg/mL); MIC [26]: 25.2 µM (≈ 10 µg/mL); MIC [27]: 25.2 µM (≈ 10 µg/mL); MIC [28]: 25.2 µM (≈ 10 µg/mL)
c1ccc(-c2ccc(C(c3ccccc3)n3ccnc3)cc2)cc1 (stereo not given) [BIFONAZOLE] | – | – | – | – | 640 µM (≈ 199 µg/mL) | 480 µM (≈ 149 µg/mL) | 640 µM (≈ 199 µg/mL) | 640 µM (≈ 199 µg/mL) | 800 µM (≈ 248 µg/mL) | 640 µM (≈ 199 µg/mL) | 480 µM (≈ 149 µg/mL) | 800 µM (≈ 248 µg/mL) | 480 µM (≈ 149 µg/mL) | 640 µM (≈ 199 µg/mL) | 480 µM (≈ 149 µg/mL) | 640 µM (≈ 199 µg/mL) | – | – | – | – | –
O=C1N/C(=N\c2nc(-c3ccccc3)cs2)S/C1=C\c1ccccc1 | Non-toxic | 59.3% | 67% | 66 µM | 25.2 µM (≈ 9.16 µg/mL) | 19 µM (≈ 6.91 µg/mL) | 25.2 µM (≈ 9.16 µg/mL) | 25.2 µM (≈ 9.16 µg/mL) | 25.2 µM (≈ 9.16 µg/mL) | 25.2 µM (≈ 9.16 µg/mL) | 19 µM (≈ 6.91 µg/mL) | 25.2 µM (≈ 9.16 µg/mL) | 19 µM (≈ 6.91 µg/mL) | 12.6 µM (≈ 4.58 µg/mL) | 19 µM (≈ 6.91 µg/mL) | 19 µM (≈ 6.91 µg/mL) | 108 µM (≈ 39.3 µg/mL) | 108 µM (≈ 39.3 µg/mL) | 27 µM (≈ 9.81 µg/mL) | 27 µM (≈ 9.81 µg/mL) | MBC [21]: 27 µM (≈ 9.81 µg/mL); MBC [22]: 108 µM (≈ 39.3 µg/mL); MIC [23]: 54 µM (≈ 19.6 µg/mL); MIC [24]: 27 µM (≈ 9.81 µg/mL); MIC [25]: 27 µM (≈ 9.81 µg/mL); MIC [26]: 27 µM (≈ 9.81 µg/mL); MIC [27]: 6.8 µM (≈ 2.47 µg/mL); MIC [28]: 54 µM (≈ 19.6 µg/mL)
O=C1N/C(=N\c2nc(-c3ccccc3)cs2)S/C1=C\c1ccc(Cl)cc1 | Non-toxic | 27.3% | 78% | 54 µM | 27.3 µM (≈ 10.9 µg/mL) | 13.7 µM (≈ 5.45 µg/mL) | 27.3 µM (≈ 10.9 µg/mL) | 27.3 µM (≈ 10.9 µg/mL) | 27.3 µM (≈ 10.9 µg/mL) | 27.3 µM (≈ 10.9 µg/mL) | 13.7 µM (≈ 5.45 µg/mL) | 27.3 µM (≈ 10.9 µg/mL) | 13.7 µM (≈ 5.45 µg/mL) | 13.7 µM (≈ 5.45 µg/mL) | 13.7 µM (≈ 5.45 µg/mL) | 20.5 µM (≈ 8.16 µg/mL) | 50 µM (≈ 19.9 µg/mL) | 100 µM (≈ 39.8 µg/mL) | 100 µM (≈ 39.8 µg/mL) | 50 µM (≈ 19.9 µg/mL) | MBC [21]: 25 µM (≈ 9.95 µg/mL); MBC [22]: 100 µM (≈ 39.8 µg/mL); MIC [23]: 50 µM (≈ 19.9 µg/mL); MIC [24]: 50 µM (≈ 19.9 µg/mL); MIC [25]: 50 µM (≈ 19.9 µg/mL); MIC [26]: 25 µM (≈ 9.95 µg/mL); MIC [27]: 25 µM (≈ 9.95 µg/mL); MIC [28]: 50 µM (≈ 19.9 µg/mL)
COc1ccc2c(c1)c(CC(=O)O)c(C)n2C(=O)c1ccc(Cl)cc1 [INDOMETHACIN] | – | – | – | – | – | – | – | – | – | – | – | – | – | – | – | – | – | – | – | – | inhibition [3]: inactive; IC50 [4]: Not Active
CC(=O)N1CCN(c2ccc(OCC3COC(Cn4ccnc4)(c4ccc(Cl)cc4Cl)O3)cc2)CC1 (stereo not given) [KETOCONAZOLE] | – | – | – | – | 950 µM (≈ 505 µg/mL) | 380 µM (≈ 202 µg/mL) | 950 µM (≈ 505 µg/mL) | 3800 µM (≈ 2020 µg/mL) | 5700 µM (≈ 3030 µg/mL) | 3800 µM (≈ 2020 µg/mL) | 2850 µM (≈ 1510 µg/mL) | 950 µM (≈ 505 µg/mL) | 380 µM (≈ 202 µg/mL) | 4750 µM (≈ 2520 µg/mL) | 3800 µM (≈ 2020 µg/mL) | 380 µM (≈ 202 µg/mL) | – | – | – | – | –
